In general, Ki refers to the equilibrium dissociation constant of an inhibitor or competing ligand from its target.

For series [1], the species on record is Rattus norvegicus. The series can be described thus: Selectivity ratio of Ki for mu opioid receptor in Sprague-Dawley rat brain to Ki for delta opioid receptor in Sprague-Dawley rat brain.
Series [2] concerns the target Mu-type opioid receptor (Rattus norvegicus, UniProt P33535). Description: Displacement of [3H]DAMGO from mu opioid receptor in Sprague-Dawley rat brain P2 synaptosomal membrane. The method, boiled down: (§1)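 Competition binding to Sprague-Dawley rat brain P2 synaptosomal membranes, preincubated to strip endogenous opioids and stored at −80 °C in buffered 20% glycerol. Incubated at equilibrium for 2.5 h at 23 °C. Separated on polyethylenimine-soaked (0.1%) glass-fibre filters washed three times in ice-cold buffered BSA. Duplicates at five to eight doses, 3–5 independent membrane preparations; Ki by Cheng–Prusoff, mean ± SE.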
A general note: Loss of bound radioactivity is the signal in a displacement assay; it reports binding, not function.

Series [3] deals with Delta-type opioid receptor (Rattus norvegicus, UniProt P33533). Description: Displacement of [3H]deltorphin2 from delta opioid receptor in Sprague-Dawley rat brain P2 synaptosomal membrane. The method in brief:
as §1

The target in series [4] is Delta-type opioid receptor (Mus musculus, UniProt P32300). Description: Antagonist activity at delta opioid receptor in mouse vas deferens assessed as effect on deltorphin 2-induced response. Format: functional, tissue-based. Particulars: read-out: pA2 (converted). The method, boiled down:
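Single mouse vas deferens suspended in an organ bath in balanced physiological salt buffer, pH 7.5. Agonism measured as inhibition of electrically evoked contraction, with IC50 taken from dose-response curves; DPDPE was the internal standard. Antagonism tested against deltorphin II and given as pA2 (Schild plot / Kosterlitz and Watt method). Values are mean ± SE of separate tissue assays.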

The subject of series [5] is Mus musculus. The series can be described thus: Toxicity in Swiss-Webster mouse assessed as induction of agitated behavior at 10 ug, icv. Particulars: in vivo, icv_or_intrathecal. Format: organism-based.
Series [6] relates to Mus musculus. The series can be described thus: Toxicity in icv dosed Swiss-Webster mouse assessed as induction of convulsion. Format: organism-based. Particulars: in vivo, icv_or_intrathecal.
Series [7] deals with Mus musculus. The series can be described thus: Analgesic activity in icv dosed Swiss-Webster mouse by tail flick test. Format: functional, organism-based. A general note: In hot-plate and tail-flick tests a longer latency is read as antinociception.
The subject of series [8] is Mus musculus. The series can be described thus: Antinociceptive activity in Swiss-Webster mouse at 10 ug, icv by tail flick test in presence of naloxone. It counts as functional, organism-based. The method, boiled down: (§2)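 Mice given sc naltrindole (3 mg/kg) or naloxone (10 mg/kg), then 20 min later 10 µg/mouse icv in 5 μL saline. Nociception measured by hot-plate (55 °C, latency to jump/lick/paw-shake, 30 s cut-off, every 10 min) or tail-flick.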

Series [9] has as its system Mus musculus. The series can be described thus: Antinociceptive activity in Swiss-Webster mouse at 10 ug, icv by tail flick test in presence of naltrindole. It counts as functional, organism-based. The method in brief: as §2
Series [10] relates to Brain. The series can be described thus: Stability in Swiss mouse brain after 2 hrs. It counts as ADME, tissue-based.
The subject of series [11] is Mus musculus. The series can be described thus: Antinociceptive activity in Swiss-Webster mouse at 10 ug, icv after 10 mins by hot plate test in presence of naloxone. It counts as functional, organism-based. The method, boiled down:
as §2

For series [12], the system named is Mus musculus. The series can be described thus: Analgesic activity in icv dosed Swiss-Webster mouse after 10 mins by hot plate test. It counts as functional, organism-based. The method, boiled down: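 Male Swiss-Webster mice (20–25 g) given 5 μL of peptide in saline icv at bregma; only mice with a correct needle tract were counted. For hot plate: 55 ± 0.1 °C, start 10 min post-dose, latency to jump, lick or shake hind paw, 30 s cut-off, repeated every 10 min.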

For series [13], the system named is Mus musculus. The series can be described thus: Antinociceptive activity in Swiss-Webster mouse at 10 ug, icv after 10 mins by hot plate test in presence of naltrindole. Format: functional, organism-based. The method, boiled down: as §2
Series [14] concerns Plasma. The series can be described thus: Stability in Swiss mouse plasma after 4 hrs. It counts as ADME, cell-free.
Series [15] deals with Mus musculus. Description: Toxicity in Swiss-Webster mouse assessed as induction of sedation at 10 ug, icv. It counts as organism-based. Particulars: in vivo, icv_or_intrathecal.

The source made the active and inactive calls. Where a SMILES comes first, the peptide text is derived from it. [ ]: non-standard residue; d: D form. The star is where a group is joined. Dmt = Cc1cc(O)cc(C)c1C[C@H](N)C(=O)O; Tic = O=C(O)[C@@H]1Cc2ccccc2CN1; NHBn = c1ccc(CN*)cc1; NHPh = c1ccc(N*)cc1

Mu-type opioid receptor, sequence (P33535 whole entry): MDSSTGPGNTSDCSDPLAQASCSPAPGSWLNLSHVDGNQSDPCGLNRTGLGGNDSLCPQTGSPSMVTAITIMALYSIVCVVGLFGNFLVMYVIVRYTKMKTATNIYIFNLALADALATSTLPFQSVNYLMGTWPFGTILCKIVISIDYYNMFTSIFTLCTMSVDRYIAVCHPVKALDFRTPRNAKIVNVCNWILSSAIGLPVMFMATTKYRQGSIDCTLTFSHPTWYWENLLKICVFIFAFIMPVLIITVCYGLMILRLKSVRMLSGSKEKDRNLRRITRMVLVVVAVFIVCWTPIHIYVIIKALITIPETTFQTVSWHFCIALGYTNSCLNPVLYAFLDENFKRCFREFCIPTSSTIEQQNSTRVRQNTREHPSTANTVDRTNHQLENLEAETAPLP
Delta-type opioid receptor (Rattus norvegicus, UniProt P33533), sequence (P33533 whole entry): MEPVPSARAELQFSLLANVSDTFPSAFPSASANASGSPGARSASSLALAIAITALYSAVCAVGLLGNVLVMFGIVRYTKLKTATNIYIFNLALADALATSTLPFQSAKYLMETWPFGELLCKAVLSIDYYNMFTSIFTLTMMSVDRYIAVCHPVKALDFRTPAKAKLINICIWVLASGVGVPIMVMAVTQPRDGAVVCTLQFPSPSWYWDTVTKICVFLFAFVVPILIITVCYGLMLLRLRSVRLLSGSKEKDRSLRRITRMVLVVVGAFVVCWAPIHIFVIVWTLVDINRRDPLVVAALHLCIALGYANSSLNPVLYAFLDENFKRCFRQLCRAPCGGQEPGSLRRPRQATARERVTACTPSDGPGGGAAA
Delta-type opioid receptor (Mus musculus, UniProt P32300), sequence (P32300 whole entry): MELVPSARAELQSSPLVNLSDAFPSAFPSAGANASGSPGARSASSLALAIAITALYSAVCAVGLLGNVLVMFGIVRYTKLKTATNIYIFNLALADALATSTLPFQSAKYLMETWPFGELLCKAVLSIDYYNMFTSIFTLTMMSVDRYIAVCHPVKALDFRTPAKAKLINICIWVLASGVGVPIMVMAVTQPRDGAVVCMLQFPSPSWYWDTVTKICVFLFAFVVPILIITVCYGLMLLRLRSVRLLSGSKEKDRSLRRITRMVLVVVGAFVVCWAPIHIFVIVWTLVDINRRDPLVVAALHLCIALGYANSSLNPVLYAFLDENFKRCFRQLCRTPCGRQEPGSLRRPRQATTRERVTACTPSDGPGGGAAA

Regarding `Cc1cc(O)cc(C)c1C[C@H](N)C(=O)N1Cc2ccccc2C[C@H]1C(=O)NCC(=O)Nc1ccccc1` (H-[Dmt]-[Tic]-Gly-NHPh), the Ratio Ki in series [1] came to 4.

`Cc1cc(O)cc(C)c1C[C@H](N)C(=O)N1Cc2ccccc2C[C@H]1C(=O)NCC(=O)N(C)c1ccccc1`: the Ratio Ki in [1] stood at 12. Further, the Ki is 1.75 nM in series [2] and 0.143 nM in series [3]. Moreover, the Kb in series [4] is 1.58 nM.

For `Cc1cc(O)cc(C)c1C[C@H](N)C(=O)N1Cc2ccccc2C[C@H]1C(=O)N[C@@H](CC(=O)O)C(=O)N(C)c1ccccc1`, the Ratio Ki in series [1] came to 1960. Moreover, the values for the Ki in [2] and in series [3] were 364 nM and 0.186 nM, respectively. Also, in series [4], the Kb was 1.78 nM.

On to `Cc1cc(O)cc(C)c1C[C@H](N)C(=O)N1Cc2ccccc2C[C@H]1C(=O)N[C@H](CC(=O)O)c1nc2ccccc2[nH]1`, for which, in series [1], the Ratio Ki was determined as 240. Besides, the Ki in series [2] was determined as 16.1 nM; in series [3], 0.067 nM.

For `Cc1cc(O)cc(C)c1C[C@H](N)C(=O)N1Cc2ccccc2C[C@H]1C(=O)N[C@@H](CC(=O)O)C(=O)Nc1ccccc1`, the Ratio Ki in [1] was 300. Moreover, the values for the Ki in series [2] and in series [3] were 10.8 nM and 0.036 nM, respectively. The Kb in series [4] was 0.398 nM.

With `Cc1cc(O)cc(C)c1C[C@H](N)C(=O)N1Cc2ccccc2C[C@H]1C(=O)N[C@@H](CC(=O)O)C(=O)NCc1ccccc1` (H-[Dmt]-[Tic]-Asp-NHBn), the Ki in series [2] worked out at 309 nM; in series [3], 0.054 nM. Moreover, in series [4], the Kb was 2.95 nM.

Turning to `Cc1cc(O)cc(C)c1C[C@H](N)C(=O)N1Cc2ccccc2C[C@H]1C(=O)N[C@H](CC(=O)O)c1nc2ccccc2n1C`, the Ratio Ki in series [1] came to 169. In addition, the Ki in [2] was determined as 11.8 nM; in [3], 0.07 nM. Besides, the Kb in [4] is 0.224 nM.

On to `Cc1cc(O)cc(C)c1C[C@H](N)C(=O)N1Cc2ccccc2C[C@H]1C(=O)N[C@@H](CC(=O)O)c1nc2ccccc2[nH]1`, for which the Activity entry in [5] was “Toxic”; in series [6], “Toxic”; in series [7], “Dose-dependent effect”; in series [12] it was “Dose-dependent effect”. Also, the Ratio Ki in series [1] worked out at 122. The outcome in [8] and in series [9] was inactive. Also, the Stability entry in series [10] and in [14] was “Stable” throughout. In addition, the outcome in [11] and in series [13] was Active. In [4], the Kb was 0.126 nM.

As to `Cc1cc(O)cc(C)c1C[C@H](N)C(=O)N1Cc2ccccc2C[C@H]1C(=O)N[C@H](CC(=O)O)C(=O)N(C)c1ccccc1`, the Ratio Ki in series [1] amounted to 536. In addition, the Ki in series [2] was 45 nM; in series [3] it was 0.084 nM. The Kb in series [4] was 8.71 nM.

As to `Cc1cc(O)cc(C)c1C[C@H](N)C(=O)N1Cc2ccccc2C[C@H]1C(=O)N[C@H](CC(=O)O)C(=O)Nc1ccccc1`, in [1], the Ratio Ki is 129. Further, the Ki in series [2] came to 7.49 nM; in [3], 0.058 nM. Moreover, the Kb in series [4] is 2.4 nM.

With `Cc1cc(O)cc(C)c1C[C@H](N)C(=O)N1Cc2ccccc2C[C@H]1C(=O)N[C@@H](CC(=O)O)c1nc2ccccc2n1C`, the Ratio Ki in series [1] was 101. The Activity entry in series [6] is “Toxic”; in series [15] it was “Toxic”; in series [7] it was “Dose-dependent effect”; in series [12], “Dose-dependent effect”. The outcome in series [8] and in [9] was inactive. Besides, the Stability result in series [10] and in [14] was “Stable” throughout. In addition, the outcome in series [11] and in series [13] was Active. Further, the Ki in series [2] worked out at 5.93 nM; in series [3] it was 0.059 nM. Also, in [4], the Kb was 0.126 nM.

For the molecule `Cc1cc(O)cc(C)c1C[C@H](N)C(=O)N1Cc2ccccc2C[C@H]1C(=O)NCC(=O)NCc1ccccc1` (H-[Dmt]-[Tic]-Gly-NHBn), in series [1], the Ratio Ki turned out to be 5.

These data come from ChEMBL document CHEMBL1156628, “Further studies on lead compounds containing the opioid pharmacophore Dmt-Tic” (J Med Chem, 2008).
